# From paper PMC11887798 (Science Advances, 2025)
# Legend:
# C57BL/6 mice = experiment: APAP-induced ALF model validation; assay type: in vivo, mouse; settings: APAP 500 mg/kg i.p.
# Outline: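 Male C57BL/6 mice were housed under SPF conditions with a 12-hour/12-hour light/dark cycle at 22°C and 45 to 60% humidity. APAP was dissolved in physiological saline by heating at 50°C and given intraperitoneally to induce acute liver failure.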
# P-selectin = settings: read-out: natural PSGL-1 binding to P-selectin (Kd); ref [23]; cited from earlier work
Molecule,serum ALT and AST (C57BL/6 mice; n = 6),"mortality of mice (C57BL/6 mice; within 72 hours, n = 10)",Kd (P-selectin) [nM]
"CC(=O)Nc1ccc(O)cc1 [APAP, acetaminophen]",rising rapidly within 12 hours and peaking at 24 hours,over 50%,
"PSGL-1: natural P-selectin ligand on neutrophils (protein, UniProt Q14242 42-412, looked up) P-selectin glycoprotein …: QATEYEYLDYDFLPETEPPEMLRNSTDTTPLTGPGTPESTTVEPAARRSTGLDAGGAVTELTTELANMGNLSTDSAAMEIQTTQPAATEAQTTQPVPTEAQTTPLAATEAQTTRLTATEAQTTPLAATEAQTTPPAATEAQTTQPTGLEAQTTAPAAMEAQTTAPAAMEAQTTPPAAMEAQTTQTTAMEAQTTAPEATEAQTTQPTATEAQTTPLAAMEALSTEPSATEALSMEPTTKRGLFIPFSVSSVTHKGIPMAASNLSVNYPVGAPDHISVKQCLLAILILALVATIFFVCTVVLAVRLSRKGHMYPVRNYSPTEMVCISSLLPDGGEGPSATANGGLSKAKSPGLTPEPREDREGDDLTLHSFLP",,,320
